Data taken from ChEMBL document CHEMBL1142896, “The synthesis of amphipathic prodrugs of 1,2-diol drugs with saccharide conjugates by high regioselective enzymatic protocol” (Bioorg Med Chem, 2007).

How the values were obtained:
[1] = Partition coefficient, log P of the compound; type: physicochemical; conditions: octanol/water
In short: (§1)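 Shake-flask partitioning between n-octanol and phosphate buffer pH 7.4; phases mixed 15 min, centrifuged at 1 · 10⁴ rpm for 5 min, separated. Each layer diluted tenfold and analysed by HPLC (UV detection 228–232 nm, methanol/water 80:20 eluent). D7.4 calculated from the layer concentrations; triplicate, mean reported.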

[2] = Distribution coefficient, log D at pH 7.4; type: physicochemical; conditions: octanol/water; in short: as §1
[3] = Half life of hydrolysis in hydrochloric acid buffer at pH 1.2; type: ADME
In short: (§2)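 Non-enzymatic chemical hydrolysis at 37 °C in 0.2 M hydrochloric acid buffer pH 1.2 (simulated gastric fluid) or 0.2 M phosphate buffer pH 7.4. 25 mM dioxane stock diluted 1:10 into thermostated buffer. Remaining ester followed by HPLC. Pseudo-first-order k_obsd fitted, and t1/2 derived from it.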

[4] = Half life of hydrolysis in phosphate buffer at pH 7.4; type: ADME; in short: as §2

LogP [1] | Log D [2] | half-life [3] [h] | half-life [4] [h] | SMILES
1.44 | 1.44 | – | – | NC(=O)OCC(O)COc1ccc(Cl)cc1 (stereo unspecified) [CHLORPHENESIN CARBAMATE]
1.09 | 1.09 | 8.75 | 19.9 | Cc1ccccc1OCC(O)CO (stereo unspecified) [MEPHENESIN]
